The results in this text go back to ChEMBL document CHEMBL4390672, “Development of Covalent Ligands for G Protein-Coupled Receptors: A Case for the Human Adenosine A3 Receptor” (J Med Chem, 2019).

As usually defined, the inhibition is the share of the control response that was lost under treatment.

Assay [1] concerns the target T1, Adenosine receptor A3 (Homo sapiens) (UniProt P0DMS8).
T1 sequence (whole entry): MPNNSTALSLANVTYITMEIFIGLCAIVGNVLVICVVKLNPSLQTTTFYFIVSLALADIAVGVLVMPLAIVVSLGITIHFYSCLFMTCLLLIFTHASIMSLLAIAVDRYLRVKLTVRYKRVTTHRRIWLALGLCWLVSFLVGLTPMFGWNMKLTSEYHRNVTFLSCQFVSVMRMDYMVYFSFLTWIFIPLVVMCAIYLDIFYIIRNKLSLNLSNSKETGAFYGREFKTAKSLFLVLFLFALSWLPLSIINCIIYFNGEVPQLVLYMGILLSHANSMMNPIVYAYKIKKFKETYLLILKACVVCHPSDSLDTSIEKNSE
As to the kind of experiment: Displacement of [3H]PSB11 from human A3 adenosine receptor expressed in CHO cell membranes measured after 2 hrs by scintillation spectrometric method. For orientation: Displacement assays read how much labelled ligand stays bound in the presence of the test substance.

Assay [2] has as its target T1, Adenosine receptor A3 (Homo sapiens). As to the kind of experiment: Displacement of [3H]PSB11 from human A3 adenosine receptor expressed in CHO cell membranes by scintillation spectrometric method. As to conditions: TDE = time-dependent effect. In a few lines:
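CHO membranes stably expressing hA3AR (15 µg) in 50 mM Tris-HCl, 5 mM MgCl2, 0.01% CHAPS, 1 mM EDTA, pH 7.4, with ~10 nM [3H]PSB-11 and six competitor concentrations, 120 min at 25 °C. Nonspecific binding defined with 100 µM NECA. Filtration, then scintillation counting; one-site fit, Cheng-Prusoff Ki; three experiments in duplicate.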

The test system of assay [3] is T2, Adenosine receptor A3 (Homo sapiens), P0DMS8 [Y265F].
T2 sequence (whole entry): T1 sequence (whole entry) with Y265F
Nature of the assay: Displacement of [3H]PSB11 from human A3 adenosine receptor Y265F (7.36) mutant transiently expressed in CHOK1 cell membranes assessed as residual binding level at 10 times IC50 incubated for 2 hrs followed by 4 times membrane washout and subsequent [3H]PSB11 addition by scintillation spectrometric method. In a few lines:
(§1)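 Membranes then either unwashed or washed four times before [3H]PSB-11 exposure. Binding normalized to vehicle (100%); three experiments in duplicate.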

Assay [4] has the same test system. As to the kind of experiment: Displacement of [3H]PSB11 from human A3 adenosine receptor Y265F (7.36) mutant transiently expressed in CHOK1 cell membranes assessed as residual binding level at 10 times IC50 measured after 2 hrs by scintillation spectrometric method. The essentials: as §1
In assay [5] the target is T1, Adenosine receptor A3 (Homo sapiens). As to the kind of experiment: Irreversible displacement of [3H]PSB11 from human A3 adenosine receptor expressed in CHO cell membranes assessed as residual binding level at 10 times Ki measured after 2 hrs by scintillation spectrometric method relative to control. The essentials: (§2)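 Membranes then either unwashed or washed four times by centrifugation before [3H]PSB-11 addition. Specific binding normalized to vehicle (100%); three experiments in duplicate; unpaired t test.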

For assay [6] the target is unchanged. Nature of the assay: Irreversible displacement of [3H]PSB11 from human A3 adenosine receptor expressed in CHO cell membranes assessed as residual binding level at 10 times Ki incubated for 2 hrs followed by 4 times membrane washout ans subsequent [3H]PSB11 addition by scintillation spectrometric method relative to control. In a few lines: as §2
For assay [7] the target is unchanged. Nature of the assay: Displacement of [3H]PSB11 from human A3 adenosine receptor expressed in CHO cell membranes at 10 uM measured after 2 hrs by scintillation spectrometric method relative to control.
The target in assay [8] is T3, Adenosine receptor A3 (Homo sapiens, UniProt P0DMS8).
T3 sequence (P0DMS8 whole entry): T1 sequence (whole entry)
Nature of the assay: Competitive surmountable antagonist activity at human A3 adenosine receptor expressed in CHO cell membranes assessed as inhibition of 2-Cl-IB-MECA-induced [35S]-GTPgammaS binding preincubated for 60 mins followed by 2-Cl-IB-MECA and [35S]-GTPgammaS addition and measured after 30 mins. Type of assay: functional. The note with it: read-out: pA2 (converted).

For assay [9], the system named is T2, Adenosine receptor A3 (Homo sapiens), P0DMS8 [Y265F]. Nature of the assay: Displacement of [3H]PSB11 from human A3 adenosine receptor Y265F (7.36) mutant transiently expressed in CHOK1 cell membranes measured after 2 hrs by scintillation spectrometric method. In a few lines:
(§3)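 CHO-K1 cells transfected by PEI (3:1, 20 µg DNA/dish) with WT or Y265F7.36 hA3AR, then given 5 mM sodium butyrate for 24 h before membrane preparation.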

Assay [10] deals with T1, Adenosine receptor A3 (Homo sapiens). As to the kind of experiment: Reversible displacement of [3H]PSB11 from human A3 adenosine receptor expressed in CHO cell membranes assessed as residual binding level at 10 times Ki incubated for 2 hrs followed by 4 times membrane washout and subsequent [3H]PSB11 addition by scintillation spectrometric method relative to control. In a few lines:
(§4)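 Samples then either taken unwashed or put through four centrifugation wash cycles before exposure to [3H]PSB-11. Remaining specific binding was normalized to vehicle (100%). Three experiments in duplicate; unpaired t test.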

Assay [11] shares this target. As to the kind of experiment: Displacement of [3H]PSB11 from human A3 adenosine receptor transiently expressed in CHOK1 cell membranes measured after 2 hrs by scintillation spectrometric method. In a few lines:
as §3

The target in assay [12] is T4, Adenosine receptor A2b (Homo sapiens) (UniProt P29275).
T4 sequence (whole entry): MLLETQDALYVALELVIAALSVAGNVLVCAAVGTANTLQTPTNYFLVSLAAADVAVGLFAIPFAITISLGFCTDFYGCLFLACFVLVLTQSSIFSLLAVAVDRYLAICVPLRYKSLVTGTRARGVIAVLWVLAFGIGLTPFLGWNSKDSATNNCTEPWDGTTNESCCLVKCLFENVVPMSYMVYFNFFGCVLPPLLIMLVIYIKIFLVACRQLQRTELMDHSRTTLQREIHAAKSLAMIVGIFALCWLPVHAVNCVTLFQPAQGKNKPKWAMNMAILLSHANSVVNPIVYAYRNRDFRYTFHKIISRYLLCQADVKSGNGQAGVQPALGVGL
Nature of the assay: Displacement of [3H]PSB-603 from human A2B adenosine receptor expressed in CHO cell membranes at 1 uM measured after 2 hrs by scintillation spectrometric method relative to control.

Assay [13] concerns the target T3, Adenosine receptor A3. As to the kind of experiment: Irreversible displacement of [3H]PSB11 from human A3 adenosine receptor expressed in CHO cell membranes measured up to 240 mins by scintillation spectrometric method. As to conditions: in the assay text read “Displacement” for “Irreversible displacement”. The essentials:
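Bound radioligand sampled at time points up to 240 min, then filtered and counted. Competitor kon (k3) and koff (k4) obtained by Motulsky–Mahan fitting, using [3H]PSB-11 k1 and k2 from earlier work.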

Assay [14] deals with T1, Adenosine receptor A3 (Homo sapiens). Nature of the assay: Reversible displacement of [3H]PSB11 from human A3 adenosine receptor expressed in CHO cell membranes assessed as residual binding level at 10 times Ki measured after 2 hrs by scintillation spectrometric method relative to control. The essentials: as §4
For assay [15], the target named is T3, Adenosine receptor A3. As to the kind of experiment: Competitive surmountable antagonist activity at human A3 adenosine receptor expressed in CHO cell membranes assessed as inhibition of 2-Cl-IB-MECA-induced [35S]-GTPgammaS binding measured after 30 mins. Type of assay: functional. As to conditions: read-out: pA2 (converted). (Binding of GTPγS marks nucleotide exchange on a G protein.)

Substitutions are numbered along the chain they refer to.

Take `CCCn1c(=O)c2c(nc3cc(OC)ccn32)n(CCCOC(=O)c2cccc(S(=O)(=O)F)c2)c1=O`: the inhibition entry in [1] was “Dose-dependent effect”.
Consider `CCCn1c(=O)c2c(nc3cc(OC)ccn32)n(CCOC(=O)c2cccc(S(=O)(=O)F)c2)c1=O`, for which the inhibition result in assay [1] is “Dose-dependent effect”.
Regarding `CCCn1c(=O)c2c(nc3cc(OC)ccn32)n(CCCNC(=O)c2ccc(S(=O)(=O)F)cc2)c1=O`, the figures for the inhibition entry in assay [2] and in assay [1] were “Tde” and “Dose-dependent effect”, respectively. Further, the Activity in assay [3] worked out at 91%; in [4], 7.2%; in assay [5] it was 11.3%; in [6], 8.7%.
As to `CCCn1c(=O)c2c(nc3cc(OC)ccn32)n(CCNC(=O)c2cccc(S(=O)(=O)F)c2)c1=O`, the inhibition in assay [7] was 18%; in [1] it was “Dose-dependent effect”.
Turning to `CCCn1c(=O)c2c(nc3cc(OC)ccn32)n(CCCOC(=O)c2ccc(S(=O)(=O)F)cc2)c1=O`, the inhibition entry in [1] was “Dose-dependent effect”.
In the case of `CCCn1c(=O)c2c(nc3cc(OC)ccn32)n(CCCCOC(=O)c2ccc(S(=O)(=O)F)cc2)c1=O`, in [1], the inhibition result was “Dose-dependent effect”.
On to `CCCn1c(=O)c2c(nc3cc(OC)ccn32)n(CCNC(=O)c2ccc(S(=O)(=O)F)cc2)c1=O`, for which the inhibition in assay [7] is 27%; in [1], “Dose-dependent effect”.
Take `CCCn1c(=O)c2c(nc3cc(OC)ccn32)n(CCCNC(=O)c2ccc(S(C)(=O)=O)cc2)c1=O`: the Kb is 1260 nM in assay [8] and 631 nM in [15]. Further, the pIC50(app) in assay [9] was 6.1; in assay [11], 5.9. Also, the Activity in [10] amounted to 97.6%; in assay [14], 19.8%. Further, the inhibition in [12] was 0%; in assay [1] it was “Dose-dependent effect”. The same molecule had a Ki in assay [13] of 525 nM.
Take `CCCn1c(=O)c2c(nc3cc(OC)ccn32)n(CCCCNC(=O)c2cccc(S(=O)(=O)F)c2)c1=O`: the inhibition entry in assay [1] is “Dose-dependent effect”.
With `CCCn1c(=O)c2c(nc3cc(OC)ccn32)n(CCCCOC(=O)c2cccc(S(=O)(=O)F)c2)c1=O`, the inhibition result in assay [1] is “Dose-dependent effect”.
In the case of `CCCn1c(=O)c2c(nc3cc(OC)ccn32)n(CCCNC(=O)c2cccc(S(=O)(=O)F)c2)c1=O`, the inhibition entry in assay [1] was “Dose-dependent effect”.
Regarding `CCCn1c(=O)c2c(nc3cc(OC)ccn32)n(CCOC(=O)c2ccc(S(=O)(=O)F)cc2)c1=O`, the inhibition entry in [1] was “Dose-dependent effect”.
Consider `CCCn1c(=O)c2c(nc3cc(OC)ccn32)n(CCCCNC(=O)c2ccc(S(=O)(=O)F)cc2)c1=O`, for which the inhibition entry in [1] is “Dose-dependent effect”.
